According to ChEMBL document CHEMBL6071208, “Promoting Apoptosis in MCF-7 Cells via ROS Generation by Quinolino-triazoles Derived from One-Pot Telescopic Synthesis” (ACS Med Chem Lett, 2024):
Each block holds one molecule with its values, some of them ahead of it. The source made the active and inactive calls. The rule behind the calls is not given here.

Legend:
MCF7 [1] = assay: Cytotoxicity against human MCF7 cells assessed inhibition of cell proliferation measured for 24 hrs by MTT assay; format: functional, cell-based; settings: MCF7, 24 h
Method in brief: (§1)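 MTT read-out of proliferation after 24 h exposure; MCF-7 breast cancer cells alongside noncancerous human embryonic kidney HEK-293 cells. IC50 in μM taken as the average ± SD of three individual experiments.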

HEK293 = assay: Cytotoxicity against HEK293 cells assessed inhibition of cell proliferation measured after 24 hrs by MTT assay; format: toxicity, cell-based; settings: human, hek293, 24 h; method in brief: as §1
MCF7 [2] = assay: Induction of intracellular ROS generation in human MCF7 cells at 10 uM incubated for 24 hrs by DCFDA staining based fluorescence microscopic analysis; format: functional, cell-based
Method in brief: (§2)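 DCFDA-loaded MCF-7 cells imaged by fluorescence microscopy at 20× for qualitative ROS signal. Cisplatin serves as standard. Images represent three experiments. Scale bar 150 μm.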

MCF7 [3] = assay: Induction of ROS production in human MCF7 cells assessed as increase in ROS level at 10 uM incubated for 24 hrs by DCFH-DA staining based flow cytometry analysis; format: functional, cell-based
Method in brief: (§3)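 Intracellular ROS measured with the H2DCFDA probe. Esterase-deacetylated dye is oxidised to fluorescent DCF (ex 498/em 522 nm). Flow cytometry gave the percentage of ROS-positive MCF-7 cells against untreated control, with cisplatin (5 μM) as positive control. Mean ± SD of three independent investigations.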

MCF7 [4] = assay: Induction of apoptosis in human MCF7 cells assessed as increase in early apoptotic cells at 10 uM incubated for 24 hrs by acridine orange/EtBr staining based fluorescence microscopic analysis; format: functional, cell-based
Method in brief: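 Acridine orange/ethidium bromide dual staining of MCF-7 cells, with cisplatin (5 μM) as reference. Fluorescence microscopy classified cells as live (green nuclei), early apoptotic, late apoptotic or necrotic (orange-red nuclei). Images represent three independent experiments.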

Mitochondrial membrane [5] = assay: Induction of mitochondrial membrane potential loss in human MCF7 cells assessed as increase in fluorescence intensity at 10 uM measured for 24 hrs by rhodamine-123 dye based flow cytometry analysis
Method in brief: (§4)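 MCF-7 cells stained with rhodamine-123. Flow cytometry gave the percentage of cells with mitochondrial membrane potential loss against the untreated basal control. Mean ± SD of three independent investigations.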

Mitochondrial membrane [6] = assay: Induction of mitochondrial membrane potential loss in human MCF7 cells assessed as increase in fluorescence intensity at 10 uM measured for 24 hrs by rhodamine-123 dye based flow cytometry analysis (reference value: 8%); method in brief: as §4
MCF7 [7] = assay: Induction of apoptosis in human MCF7 cells assessed as increase in Bax mRNA expression at 10 uM measured for 24 hrs bt RT-PCR analysis; format: functional, cell-based
Method in brief: (§5)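 mRNA levels of Bax, Bad (pro-apoptotic) and Bcl-2 (anti-apoptotic) measured in treated MCF-7 cells relative to untreated control. Mean ± SD of three independent studies.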

MCF7 [8] = assay: Induction of apoptosis in human MCF7 cells assessed as increase in Bad mRNA expression at 10 uM measured for 24 hrs bt RT-PCR analysis; format: functional, cell-based; method in brief: as §5
MCF7 [9] = assay: Induction of apoptosis in human MCF7 cells assessed as decrease in Bcl-2 mRNA expression at 10 uM measured for 24 hrs bt RT-PCR analysis; format: functional, cell-based; method in brief: as §5
MCF7 [10] = assay: Induction of DNA fragmentation in human MCF7 cells assessed as increase in condensed nuclei at 10 uM measured for 24 hrs by DAPI staining based fluorescence microscopic analysis; format: functional, cell-based
Method in brief: (§6)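 MCF-7 nuclei stained with DAPI after exposure, with cisplatin (5 μM) as reference. Fluorescence microscopy scored condensed and fragmented nuclei. Images represent three individual experiments. Scale bar 150 μm.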

MCF7 [11] = assay: Induction of DNA fragmentation in human MCF7 cells assessed as increase in fragmented nuclei at 10 uM measured for 24 hrs by DAPI staining based fluorescence microscopic analysis; format: functional, cell-based; method in brief: as §6
[12] = Drug localization in cytoplasm of human MCF7 cells assessed as increase in red fluorescence at 10 uM incubated for 24 hrs by DAPI staining based confocal fluorescence microscopic analysis; format: ADME, subcellular; settings: mcf7, 24 h
[13] = Drug localization in nucleus of human MCF7 cells assessed as increase in red fluorescence at 10 uM incubated for 24 hrs by DAPI staining based confocal fluorescence microscopic analysis; format: ADME, subcellular; settings: mcf7, 24 h
MCF7 [14] = assay: Induction of intracellular ROS generation in human MCF7 cells at 12 uM incubated for 24 hrs by DCFDA staining based fluorescence microscopic analysis; format: functional, cell-based; method in brief: as §2
MCF7 [15] = assay: Induction of ROS production in human MCF7 cells assessed as increase in ROS level at 12 uM incubated for 24 hrs by DCFH-DA staining based flow cytometry analysis; format: functional, cell-based; method in brief: as §3
Mitochondrial membrane [16] = assay: Induction of mitochondrial membrane potential loss in human MCF7 cells assessed as increase in fluorescence intensity at 12 uM measured for 24 hrs by rhodamine-123 dye based flow cytometry analysis; method in brief: as §4
Mitochondrial membrane [17] = assay: Induction of mitochondrial membrane potential loss in human MCF7 cells assessed as increase in fluorescence intensity at 12 uM measured for 24 hrs by rhodamine-123 dye based flow cytometry analysis (reference value: 8%); method in brief: as §4
MCF7 [18] = assay: Induction of apoptosis in human MCF7 cells assessed as increase in Bax mRNA expression at 12 uM measured for 24 hrs bt RT-PCR analysis; format: functional, cell-based; method in brief: as §5
MCF7 [19] = assay: Induction of apoptosis in human MCF7 cells assessed as increase in Bad mRNA expression at 12 uM measured for 24 hrs bt RT-PCR analysis; format: functional, cell-based; method in brief: as §5
MCF7 [20] = assay: Induction of apoptosis in human MCF7 cells assessed as decrease in Bcl-2 mRNA expression at 12 uM measured for 24 hrs bt RT-PCR analysis; format: functional, cell-based; method in brief: as §5
MCF7 [21] = assay: Induction of DNA fragmentation in human MCF7 cells assessed as increase in condensed nuclei at 12 uM measured for 24 hrs by DAPI staining based fluorescence microscopic analysis; format: functional, cell-based; method in brief: as §6
MCF7 [22] = assay: Induction of DNA fragmentation in human MCF7 cells assessed as increase in fragmented nuclei at 12 uM measured for 24 hrs by DAPI staining based fluorescence microscopic analysis; format: functional, cell-based; method in brief: as §6
[23] = Drug localization in human MCF7 cells at 12 uM incubated for 24 hrs by DAPI staining based confocal fluorescence microscopic analysis; format: ADME, cell-based; settings: mcf7, 24 h
MCF7 [24] = assay: Induction of apoptosis in human MCF7 cells assessed as increase in number of necrotic cells at 12 uM incubated for 24 hrs by acridine orange/EtBr staining based fluorescence microscopic analysis
MCF7 [25] = assay: Induction of apoptosis in human MCF7 cells assessed as increase in number of late apoptotic cells at 12 uM incubated for 24 hrs by acridine orange/EtBr staining based fluorescence microscopic analysis

Compound: CCOC(=O)c1n[nH]nc1-c1cc2ccccc2nc1Oc1ccccc1
- IC50 (MCF7 [1]): 90 µM

Compound: Cc1ccc(Oc2nc3ccccc3cc2-c2n[nH]nc2C(N)=O)cc1
- IC50 (MCF7 [1]): 62.5 µM

Compound: CCOC(=O)c1n[nH]nc1-c1cc2ccc(C)cc2nc1Oc1ccc(C)cc1
- IC50 (MCF7 [1]): 42.5 µM

Compound: CCOC(=O)c1n[nH]nc1-c1cc2ccc(C)cc2nc1Oc1ccc(I)cc1
- IC50 (MCF7 [1]): 20 µM

- Activity (Mitochondrial membrane [5]): Active
- Activity (Mitochondrial membrane [6]): 23%
- Drug uptake [12]: Active
- Drug uptake [13]: Active
Compound: N#Cc1ccc(Oc2nc3ccccc3cc2-c2n[nH]nc2C(N)=O)cc1
- IC50 (MCF7 [1]): 10 µM
- Activity (HEK293): Non-Toxic
- Activity (MCF7 [2]): Active
- Activity (MCF7 [3]): Active
- Activity (MCF7 [4]): Active
- Activity (MCF7 [7]): Active
- Activity (MCF7 [8]): Active
- Activity (MCF7 [9]): Active
- Activity (MCF7 [10]): Active
- Activity (MCF7 [11]): Active

Compound: CCOC(=O)c1n[nH]nc1-c1cc2cc(C)c(C)cc2nc1Oc1ccc(C#N)cc1
- IC50 (MCF7 [1]): 65 µM

- Activity (Mitochondrial membrane [16]): Active
- Activity (Mitochondrial membrane [17]): 14%
- Drug uptake [23]: Not Active
Compound: NC(=O)c1n[nH]nc1-c1cc2ccccc2nc1Oc1ccc(Br)cc1
- IC50 (MCF7 [1]): 12 µM
- Activity (HEK293): Non-Toxic
- Activity (MCF7 [14]): Active
- Activity (MCF7 [15]): Active
- Activity (MCF7 [18]): Active
- Activity (MCF7 [19]): Active
- Activity (MCF7 [20]): Active
- Activity (MCF7 [21]): Active
- Activity (MCF7 [22]): Active
- Activity (MCF7 [24]): Active
- Activity (MCF7 [25]): Active

Compound: CCOC(=O)c1n[nH]nc1-c1cc2ccccc2nc1Oc1ccc(C)cc1
- IC50 (MCF7 [1]): 53 µM

Compound: CCOC(=O)c1n[nH]nc1-c1cc2ccc(C)cc2nc1Oc1ccc(C#N)cc1
- IC50 (MCF7 [1]): 19 µM

Compound: NC(=O)c1n[nH]nc1-c1cc2ccccc2nc1Oc1ccc(I)cc1
- IC50 (MCF7 [1]): 17.5 µM
